pIC50: −log10 of the molar value.
Legend:
[1] = tested on: CWR22R; assay: Antiproliferative activity against human 22Rv1 cells assessed as reduction in cell viability incubated for 6 days by CCK8 assay; type: functional, cell-based; conditions: 22Rv1, 144 h
How it was run: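 Cells seeded (2×10^4 per well for VCaP, 1–3×10^3 for the others) and compound added after 24 h as a 9-point, 3-fold serial dilution. Exposure 6 days, then CCK-8 for 1–4 h and absorbance at 450 nm. IC50 from curve fit, mean of at least two independent experiments run in duplicate.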

[2] = molecular target: T1, Steroid 17-alpha-hydroxylase/17,20 lyase (Homo sapiens, UniProt P05093); assay: Inhibition of C-myc/DDK tagged human CYP17A1 expressed in HEK293T cells assessed as reduction in formation of 17-OHP at 10 uM incubated for 30 mins by LC-MS/MS analysis; type: cell-based; conditions: 0.5 h, 10 µM
T1 sequence (P05093 whole entry): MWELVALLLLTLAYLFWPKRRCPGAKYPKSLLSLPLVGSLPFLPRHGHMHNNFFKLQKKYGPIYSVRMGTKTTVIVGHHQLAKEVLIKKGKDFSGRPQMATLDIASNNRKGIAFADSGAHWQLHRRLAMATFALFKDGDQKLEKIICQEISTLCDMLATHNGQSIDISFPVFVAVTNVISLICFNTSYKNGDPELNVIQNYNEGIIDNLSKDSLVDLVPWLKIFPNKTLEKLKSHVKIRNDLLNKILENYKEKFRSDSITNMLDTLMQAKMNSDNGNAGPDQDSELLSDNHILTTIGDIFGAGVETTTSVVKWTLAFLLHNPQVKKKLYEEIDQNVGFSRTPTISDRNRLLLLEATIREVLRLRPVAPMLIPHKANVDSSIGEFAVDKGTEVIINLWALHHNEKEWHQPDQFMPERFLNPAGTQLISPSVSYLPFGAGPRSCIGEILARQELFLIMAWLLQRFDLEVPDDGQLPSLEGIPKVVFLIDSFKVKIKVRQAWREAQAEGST
How it was run: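 CYP17A1 activity measured as 17α-hydroxyprogesterone formation in 50 mM Tris pH 7.4, 5 mM MgCl2. Incubation 30 min at 37 °C, quenched with 20% trichloroacetic acid; product quantified by LC-MS/MS. Mean ± SD, n = 2.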

[3] = Half life in Sprague-Dawley rat at 30 mg/kg, po measured upto 24 hrs by LC-MS/MS analysis; type: ADME, organism-based; conditions: in vivo
How it was run: (§1)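 Male SD rats (N = 3), single oral 30 mg/kg in PEG200/DMA (9:1, v/v). Blood from retrobulbar vein at 0–24 h; heparinized plasma, protein precipitation with methanol, LC-MS/MS quantitation; parameters by non-compartmental analysis.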

[4] = AUC (0 to t) in Sprague-Dawley rat at 30 mg/kg, po measured upto 24 hrs by LC-MS/MS analysis; type: ADME, organism-based; set-up: time < 24 hr, dose 30 mg/kg, route oral; conditions: in vivo
[5] = molecular target: T2, Androgen receptor (Homo sapiens) (UniProt P10275); assay: Antagonist activity at androgen receptor in human VCaP cells assessed as inhibition of R1881-induced PSA mRNA expression after 24 hrs by qRT-PCR analysis; type: cell-based
T2 sequence (whole entry): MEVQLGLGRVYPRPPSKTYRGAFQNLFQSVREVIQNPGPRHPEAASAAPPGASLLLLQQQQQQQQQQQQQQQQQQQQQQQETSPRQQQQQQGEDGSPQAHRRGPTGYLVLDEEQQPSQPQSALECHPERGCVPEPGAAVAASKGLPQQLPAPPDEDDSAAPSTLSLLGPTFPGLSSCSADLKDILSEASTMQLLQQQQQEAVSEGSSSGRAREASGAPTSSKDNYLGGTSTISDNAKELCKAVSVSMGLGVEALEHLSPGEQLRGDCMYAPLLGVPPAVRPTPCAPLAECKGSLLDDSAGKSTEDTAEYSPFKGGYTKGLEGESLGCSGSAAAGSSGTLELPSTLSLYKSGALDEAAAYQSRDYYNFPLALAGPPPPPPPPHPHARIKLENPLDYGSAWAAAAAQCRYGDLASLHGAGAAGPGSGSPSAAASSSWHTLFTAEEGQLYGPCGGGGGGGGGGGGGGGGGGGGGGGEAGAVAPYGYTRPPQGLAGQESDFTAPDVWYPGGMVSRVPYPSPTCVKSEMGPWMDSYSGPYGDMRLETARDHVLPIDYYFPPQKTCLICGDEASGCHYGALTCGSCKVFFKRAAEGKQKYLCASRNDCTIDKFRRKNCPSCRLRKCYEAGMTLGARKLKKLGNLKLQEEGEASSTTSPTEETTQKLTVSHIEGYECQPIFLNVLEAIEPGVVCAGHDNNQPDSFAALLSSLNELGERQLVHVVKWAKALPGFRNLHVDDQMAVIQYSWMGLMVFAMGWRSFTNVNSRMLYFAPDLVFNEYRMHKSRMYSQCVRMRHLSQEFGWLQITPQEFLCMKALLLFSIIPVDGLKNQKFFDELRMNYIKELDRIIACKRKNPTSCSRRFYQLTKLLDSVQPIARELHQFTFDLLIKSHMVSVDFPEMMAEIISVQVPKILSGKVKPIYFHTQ
How it was run: (§2)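 VCaP cells held 48 h in DMEM with 5% charcoal-stripped FBS, then 24 h with compound plus 0.2 nM R1881. TRIzol RNA extraction, cDNA synthesis, qRT-PCR for the target mRNA normalized to GAPDH; mean ± SD, n = 3.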

[6] = molecular target: T2, Androgen receptor (Homo sapiens); assay: Antagonist activity at androgen receptor in human VCaP cells assessed as inhibition of R1881-induced FKBP5 mRNA expression after 24 hrs by qRT-PCR analysis; type: cell-based; how it was run: as §2
[7] = Tmax in Sprague-Dawley rat at 30 mg/kg, po measured upto 24 hrs by LC-MS/MS analysis; type: ADME, organism-based; conditions: in vivo; how it was run: as §1
[8] = AUC ( 0 to infinity) in Sprague-Dawley rat at 30 mg/kg, po measured upto 24 hrs by LC-MS/MS analysis; type: ADME, organism-based; set-up: dose 30 mg/kg, time infinity, route oral; conditions: in vivo; how it was run: as §1

Compound: Cc1ccc(-c2c(C)noc2C)cc1Nc1ccc(C#N)c(Cl)c1
- pIC50 [1]: 5.46
- inhibition (INH) [2]: Not Active
- half-life [3]: 264 min
- AUC(0-t) at 24 h [4]: 4040 ng·h/mL
- Activity [5]: Dose-dependent effect
- Activity [6]: Dose-dependent effect
- Tmax [7]: 30 min
- AUC(0-inf) [8]: 4060 ng·h/mL

— ChEMBL document CHEMBL4346686, “Discovery and biological evaluation of novel androgen receptor antagonist for castration-resistant prostate cancer” (Eur J Med Chem, 2019)
